Measured values as given in ChEMBL document CHEMBL1142487, “Design, synthesis, and structure-activity relationship of novel opioid kappa-agonists” (Bioorg Med Chem, 2008).
Active and inactive are the calls of the source. The calls are words filed in the database; no cut-off is given here.

Tests used:
[1] = target: Mu-type opioid receptor (Mus musculus) (UniProt P42866); test: Equilibrium constant, ratio of IC50 for mu opioid receptor in ddy mouse vas deferens in presence of 30 nM naloxone to IC50 for mu opioid receptor in ddy mouse vas deferens
How it was run: (§1)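 Electrically stimulated ddY mouse vas deferens was held in Krebs-Henseleit at 37 °C under 95% O2/5% CO2. Tissue was preincubated 20 min with antagonist before the test agonist: naloxone 30 nM (μ), NTI 10 nM (δ), or nor-BNI 10 nM (κ). IC50s were compared with and without antagonist. Ke = [antagonist]/(IC50 ratio − 1).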

Mus musculus [2] = test: Antinociceptive activity in po dosed mouse assessed as inhibition of acetic acid-induced writhing administered 15 mins before acetic acid challenge; format: functional
How it was run: (§2)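 Male mice (5 weeks old) received test compound sc into the rostral back or po, 15 min before ip 0.6% aqueous acetic acid (0.1 mL/10 g). Writhes were counted over 10 min, starting 10 min after the acid. […] The po/sc ED50 ratio was calculated.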

Mus musculus [3] = test: Inhibition of acetic acid-induced writhing in sc dosed mouse up to 180 mins administered 15 mins before acetic acid challenge; format: functional, organism-based
[4] = target: Kappa-type opioid receptor (Mus musculus, UniProt P33534); test: Agonist activity at kappa opioid receptor in ddy mouse vas deferens assessed as inhibition of electric stimulation-induced contraction; format: functional, tissue-based
[5] = target: Delta-type opioid receptor (Mus musculus) (UniProt P32300); test: Equilibrium constant, ratio of IC50 for delta opioid receptor in ddy mouse vas deferens in presence of 10 nM Naltrindole to IC50 for delta opioid receptor in ddy mouse vas deferens; how it was run: as §1
Mus musculus [6] = test: Ratio of ED50 for acetic acid-induced writhing in po dosed mouse to ED50 for acetic acid-induced writhing in sc dosed mouse; format: functional; how it was run: as §2
Mus musculus [7] = test: Antinociceptive activity in sc dosed mouse assessed as inhibition of acetic acid-induced writhing administered 15 mins before acetic acid challenge; format: functional; how it was run: as §2
[8] = target: Kappa-type opioid receptor (Mus musculus) (UniProt P33534); test: Equilibrium constant, ratio of IC50 for kappa opioid receptor in ddy mouse vas deferens in presence of 10 nM nor-BNI to IC50 for kappa opioid receptor in ddy mouse vas deferens; how it was run: as §1
Mus musculus [9] = test: Antinociceptive activity in sc dosed mu opioid receptor antagonist naloxone treated mouse assessed as inhibition of acetic acid-induced writhing administered 15 mins before acetic acid challenge; format: functional, organism-based
Mus musculus [10] = test: Antinociceptive activity in sc dosed delta opioid receptor antagonist […] treated mouse assessed as inhibition of acetic acid-induced writhing administered 15 mins before acetic acid challenge; format: functional, organism-based
Mus musculus [11] = test: Antinociceptive activity in sc dosed kappa opioid receptor antagonist nor-BNI treated mouse assessed as inhibition of acetic acid-induced writhing administered 15 mins before acetic acid challenge; format: functional, organism-based
Mus musculus [12] = test: Antinociceptive activity in mouse assessed as inhibition of acetic acid-induced writhing at 10 mg/kg, sc administered 15 mins before acetic acid challenge; format: functional; conditions: route subcutaneous; how it was run: as §2
[13] = target: Kappa-type opioid receptor (Mus musculus) (UniProt P33534); test: Agonist activity at kappa opioid receptor in ddy mouse vas deferens assessed as inhibition of electric stimulation-induced contraction at 1 uM; format: functional, tissue-based

SMILES | Ke [1] [nM] | ED50 (Mus musculus [2]) [mg/kg] | Activity (Mus musculus [3]) | IC50 [4] [nM] | Ke [5] [nM] | Ratio ED50 (Mus musculus [6]) | ED50 (Mus musculus [7]) [mg/kg] | Ke [8] [nM] | Activity (Mus musculus [9]) | Activity (Mus musculus [10]) | Activity (Mus musculus [11]) | inhibition in vivo at 10 mg/kg (Mus musculus [12]) [%] | inhibition [13] [%]
COc1cccc(/C=C/C(=O)N(C)[C@@H]2CC[C@@]3(O)[C@H]4Cc5ccc(O)c6c5[C@@]3(CCN4CC3CC3)[C@H]2O6)c1 | 60.9 | 0.0048 | Active | 0.75 | 96.4 | 4.4 | 0.0011 | 1.6 |  |  |  |  | 
CN(C(=O)/C=C/c1cccc(F)c1)[C@@H]1CC[C@@]2(O)[C@H]3Cc4ccc(O)c5c4[C@@]2(CCN3CC2CC2)[C@H]1O5 |  | 0.007 | Active | 1.6 | 276 | 3.7 |  | 2.37 |  |  |  |  | 
CN(C(=O)/C=C/C1CCCCC1)[C@@H]1CC[C@@]2(O)[C@H]3Cc4ccc(O)c5c4[C@@]2(CCN3CC2CC2)[C@H]1O5 | 5710 | 0.071 | Active | 0.457 | 143 | 17 | 0.004 | 1.08 |  |  |  |  | 
CN(C(=O)/C=C/c1ccoc1)[C@@H]1CC[C@@]2(O)[C@H]3Cc4cccc5c4[C@@]2(CCN3CC2CC2)[C@H]1O5 | 12 |  |  | 27.2 | 8.4 |  |  | 0.07 |  |  |  |  | 
CN(C(=O)/C=C/c1ccccc1)[C@H]1CC[C@@]2(O)[C@H]3Cc4ccc(O)c5c4[C@@]2(CCN3CC2CC2)[C@H]1O5 | 14000 | 0.032 | Active | 0.42 | 41.6 | 9.7 | 0.0033 | 0.16 |  |  |  |  | 
CN(C(=O)/C=C/c1ccoc1)[C@@H]1CC[C@@]2(O)[C@H]3Cc4ccc(O)c5c4[C@@]2(CCN3CCc2ccccc2)[C@H]1O5 |  |  |  |  |  |  | 1.03 |  |  |  |  |  | 
CN(C(=O)/C=C/c1cccc([N+](=O)[O-])c1)[C@@H]1CC[C@@]2(O)[C@H]3Cc4ccc(O)c5c4[C@@]2(CCN3CC2CC2)[C@H]1O5 | 185 | 0.22 |  | 0.23 | 89 | 12.9 |  | 1.4 |  |  |  |  | 
CN(C(=O)/C=C/c1ccco1)[C@@H]1CC[C@@]2(O)[C@H]3Cc4ccc(O)c5c4[C@@]2(CCN3CC2CC2)[C@H]1O5 |  | 0.015 | Active | 0.55 |  | 9.4 |  | 0.2 |  |  |  |  | 
CCCCCCO[C@@H]1CC[C@@]2(O)[C@H]3Cc4ccc(O)c5c4[C@@]2(CCN3CC2CC2)[C@H]1O5 | 4.5 |  |  | 16 | 1.5 |  | 1.78 | 0.12 |  |  |  |  | 
CN(C(=O)CCc1ccccc1)[C@@H]1CC[C@@]2(O)[C@H]3Cc4ccc(O)c5c4[C@@]2(CCN3CC2CC2)[C@H]1O5 |  | 0.29 |  | 0.019 | 188 | 7.3 |  | 0.008 |  |  |  |  | 
CN(C(=O)/C=C/c1ccoc1)[C@@H]1CC[C@@]2(O)[C@H]3Cc4ccc(O)c5c4[C@@]2(CCN3CC2CC2)[C@H]1O5.Cl [NALFURAFINE HYDROCHLORIDE] |  | 0.032 | Active |  |  |  |  |  | Active | Active | inactive |  | 
CN(C(=O)Cc1ccc(Cl)c(Cl)c1)[C@H]1CC[C@@]2(O)[C@H]3Cc4ccc(O)c5c4[C@@]2(CCN3CC2CC2)[C@H]1O5 | 53 | 0.83 |  | 0.4 | 17.1 | 48 |  | 0.55 |  |  |  |  | 
CN(C(=O)/C=C/c1ccsc1)[C@@H]1CC[C@@]2(O)[C@H]3Cc4ccc(O)c5c4[C@@]2(CCN3CC2CC2)[C@H]1O5 |  | 0.04 | Active | 0.1 |  | 9.5 |  | 1.71 |  |  |  |  | 
CN(C(=O)/C=C/c1cccs1)[C@@H]1CC[C@@]2(O)[C@H]3Cc4ccc(O)c5c4[C@@]2(CCN3CC2CC2)[C@H]1O5 |  | 0.026 | Active | 0.1 | 89.6 | 9.6 | 0.0027 | 0.28 |  |  |  |  | 
CC(=O)Nc1ccc2c3c1O[C@H]1[C@H](N(C)C(=O)/C=C/c4ccoc4)CC[C@@]4(O)[C@@H](C2)N(CC2CC2)CC[C@]314 |  |  |  |  |  |  | > 10 |  |  |  |  |  | 
O=C(/C=C/c1ccoc1)N[C@@H]1CC[C@@]2(O)[C@H]3Cc4ccc(O)c5c4[C@@]2(CCN3CC2CC2)[C@H]1O5 |  |  |  | 0.869 | 8100 |  | 0.95 | 0.44 |  |  |  |  | 

SMILES | Ke [1] [nM] | ED50 (Mus musculus [2]) [mg/kg] | Activity (Mus musculus [3]) | IC50 [4] [nM] | Ke [5] [nM] | Ratio ED50 (Mus musculus [6]) | ED50 (Mus musculus [7]) [mg/kg] | Ke [8] [nM] | Activity (Mus musculus [9]) | Activity (Mus musculus [10]) | Activity (Mus musculus [11]) | inhibition in vivo at 10 mg/kg (Mus musculus [12]) [%] | inhibition [13] [%]
CN(C(=O)/C=C/c1ccoc1)[C@@H]1CC[C@H]2[C@H]3Cc4ccc(O)c5c4[C@@]2(CCN3CC2CC2)[C@H]1O5 | 8.04 |  |  | 0.035 | 1.31 |  | 0.02 | 0.07 |  |  |  |  | 
CN(C(=O)Cc1ccc(Cl)c(Cl)c1)[C@@H]1CC[C@@]2(O)[C@H]3Cc4ccc(O)c5c4[C@@]2(CCN3CC2CC2)[C@H]1O5 | 17000 | 18 |  | 17 | 1110 | 39.1 |  | 1.37 |  |  |  |  | 
CN(C(=O)/C=C/c1ccccc1)[C@@H]1CC[C@@]2(O)[C@H]3Cc4ccc(O)c5c4[C@@]2(CCN3CC2CC2)[C@H]1O5 | 922 | 0.011 | Active | 0.166 | 263 | 5.5 | 0.002 | 0.861 |  |  |  |  | 
Cc1cccc(/C=C/C(=O)N(C)[C@@H]2CC[C@@]3(O)[C@H]4Cc5ccc(O)c6c5[C@@]3(CCN4CC3CC3)[C@H]2O6)c1 | 1780 | 0.064 | Active | 0.32 | 64.5 | 9.7 |  | 1.95 |  |  |  |  | 
CN1CC[C@]23c4c5ccc(O)c4O[C@H]2[C@H](N(C)C(=O)/C=C/c2ccoc2)CC[C@@]3(O)[C@H]1C5 | 8.1 |  |  | 55 | 33 |  | 1.03 | 6.3 |  |  |  |  | 
CN(C(=O)/C=C/c1ccc(C(F)(F)F)cc1)[C@@H]1CC[C@@]2(O)[C@H]3Cc4ccc(O)c5c4[C@@]2(CCN3CC2CC2)[C@H]1O5 | 524 | 0.026 | Active | 0.07 | 78 | 1.1 |  | 0.2 |  |  |  |  | 
CN(C(=O)/C=C/c1cccc(C(F)(F)F)c1)[C@@H]1CC[C@@]2(O)[C@H]3Cc4ccc(O)c5c4[C@@]2(CCN3CC2CC2)[C@H]1O5 |  | 0.034 |  | 0.47 | 291 | 7.4 |  | 3.2 |  |  |  |  | 
CN(C(=O)/C=C/c1ccoc1)[C@H]1CC[C@@]2(O)[C@H]3Cc4ccc(O)c5c4[C@@]2(CCN3CC2CC2)[C@H]1O5 |  | 0.13 |  |  |  |  |  |  |  |  |  |  | 
CCCCCC(=O)N[C@@H]1CC[C@@]2(O)[C@H]3Cc4ccc(O)c5c4[C@@]2(CCN3CC2CC2)[C@H]1O5 | 4.4 |  |  | 25 | 2.3 |  |  | 0.26 |  |  |  | 25 | 
CCC/C=C/C(=O)N(C)[C@@H]1CC[C@@]2(O)[C@H]3Cc4ccc(O)c5c4[C@@]2(CCN3CC2CC2)[C@H]1O5 | 1800 | 0.21 |  | 0.647 |  | 8.8 |  | 0.072 |  |  |  |  | 
CN(C(=O)c1ccc2ccccc2c1)[C@@H]1CC[C@@]2(O)[C@H]3Cc4ccc(O)c5c4[C@@]2(CCN3CC2CC2)[C@H]1O5 |  |  |  |  |  |  | 3.6 |  |  |  |  |  | 
CCCCCCS[C@@H]1CC[C@@]2(O)[C@H]3Cc4ccc(O)c5c4[C@@]2(CCN3CC2CC2)[C@H]1O5 |  |  |  |  |  |  | 15.8 |  |  |  |  |  | 38
CCCCCCN[C@@H]1CC[C@@]2(O)[C@H]3Cc4ccc(O)c5c4[C@@]2(CCN3CC2CC2)[C@H]1O5 | 14 |  |  | 2 |  |  |  | 0.3 |  |  |  |  | 
CN(C(=O)/C=C/c1ccoc1)[C@@H]1CC[C@@]2(O)[C@H]3Cc4ccc(O)c5c4[C@@]2(CCN3)[C@H]1O5 |  |  |  |  |  |  | 7.07 |  |  |  |  |  | 
O=C(/C=C/c1ccoc1)S[C@@H]1CC[C@@]2(O)[C@H]3Cc4ccc(O)c5c4[C@@]2(CCN3CC2CC2)[C@H]1O5 |  |  |  |  |  |  | > 10 |  |  |  |  |  | 
CN(C(=O)/C=C/c1ccoc1)[C@@H]1CC[C@@]2(O)[C@H]3Cc4ccc(N)c5c4[C@@]2(CCN3CC2CC2)[C@H]1O5 |  |  |  |  |  |  | 0.2 |  |  |  |  |  | 
